Test results from ChEMBL document CHEMBL1122389, “Synthesis and substituent effects on antibacterial activity, alkaline hydrolysis rates, and infrared absorption frequencies of some cephem analogues related to latamoxef (moxalactam)” (J Med Chem, 1983).

Experiments:
Escherichia coli [1] = test: Minimum inhibitory concentration (MIC) against Escherichia coli NIHJ JC-2 in gradient plate method; type: functional
Outline: (§1)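 Gradient plate technique. Compound is incorporated into a tilted bottom agar layer, then overlaid horizontally with compound-free agar. A 10^6 cells/mL suspension is streaked across the gradient and incubated at 37 °C for 18–20 h. MIC is calculated from the growth distance along the streak and the original bottom-layer concentration.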

Klebsiella pneumoniae [2] = test: Minimum inhibitory concentration (MIC) against Klebsiella pneumoniae SRL-1 iin agar dilution method; type: functional
Outline: (§2)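 Agar dilution on sensitivity test agar. Overnight tryptose broth culture diluted in the same broth to about 10^6 cells/mL and inoculated onto agar containing serial twofold dilutions of antibiotic. Incubated at 37 °C for 18–20 h. MIC taken as the lowest concentration inhibiting visible growth.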

[3] = Pseudo-first order rate of beta-lactam cleavage at pH 9.2 and 35 degrees C; type: ADME
Outline: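 Alkaline hydrolysis at pH 9.2 and 35.0 °C, followed as loss of absorbance near 260 nm. This is a slightly lower pH than a pH 9.94 carbonate buffer (NaHCO3 + Na2CO3 + NaCl, μ = 0.5). Pseudo-first-order k is obtained by least squares over the linear regions at 95% confidence.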

Klebsiella pneumoniae [4] = test: Minimum inhibitory concentration (MIC) against Klebsiella pneumoniae SRL-1 in gradient plate method; type: functional; outline: as §1
[5] = V max(amide I) measured in dimethyl sulfoxide; type: ADME
Outline: (§3)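 IR stretching frequencies measured in dimethyl sulfoxide solution. Frequencies are calibrated against the rotational bands of the vapor.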

[6] = V max(beta-lactam) measured in dimethyl sulfoxide; type: ADME; outline: as §3
Escherichia coli [7] = test: Minimum inhibitory concentration (MIC) against Escherichia coli NIHJ JC-2 in agar dilution method; type: functional; outline: as §2
Klebsiella pneumoniae [8] = test: Minimum inhibitory concentration (MIC) against Klebsiella pneumoniae SRL-1 in agar dilution method; type: functional; outline: as §2

| MIC (Escherichia coli [1]) [µg/mL] | MIC (Klebsiella pneumoniae [2]) [µg/mL] | k [3] [h⁻¹] | MIC (Klebsiella pneumoniae [4]) [µg/mL] | Vmax [5] [cm⁻¹] | Vmax [6] [cm⁻¹] | MIC (Escherichia coli [7]) [µg/mL] | MIC (Klebsiella pneumoniae [8]) [µg/mL] | Structure (SMILES) |
| --- | --- | --- | --- | --- | --- | --- | --- | --- |
| 0.08 | – | 0.228 | 0.1 | 1694.9 | 1772.9 | – | – | CO[C@@]1(NC(=O)Cc2ccc(O)cc2)C(=O)N2C(C(=O)[O-])=C(CSc3nnnn3C)COC21.[Na+] (some centres undefined) |
| 0.55 | 0.39 | 0.0239 | 0.37 | 1682.3 | 1767.8 | 0.78 | – | CO[C@@]1(NC(=O)C(C(=O)[O-])c2ccc(O)cc2)C(=O)N2C(C(=O)[O-])=C(CSc3nnnn3C)CSC21.[Na+].[Na+] (some centres undefined) |
| 0.5 | – | 0.0351 | 1.3 | 1690.6 | 1768.1 | – | – | CO[C@@]1(NC(=O)Cc2ccc(O)cc2)C(=O)N2C(C(=O)[O-])=C(CSc3nnnn3C)CSC21.[Na+] (some centres undefined) |

Continued, compound first:

| Structure (SMILES) | MIC (Escherichia coli [1]) [µg/mL] | MIC (Klebsiella pneumoniae [2]) [µg/mL] | k [3] [h⁻¹] | MIC (Klebsiella pneumoniae [4]) [µg/mL] | Vmax [5] [cm⁻¹] | Vmax [6] [cm⁻¹] | MIC (Escherichia coli [7]) [µg/mL] | MIC (Klebsiella pneumoniae [8]) [µg/mL] |
| --- | --- | --- | --- | --- | --- | --- | --- | --- |
| CO[C@@]1(NC(=O)C(C(=O)[O-])c2ccc(O)cc2)C(=O)N2C(C(=O)[O-])=C(CSc3nnnn3C)COC21.[Na+].[Na+] (some centres undefined) | 0.09 | 0.1 | 0.178 | 0.06 | 1686.6 | 1771.8 | 0.1 | – |
| Cn1nnnc1SCC1=C(C(=O)[O-])N2C(=O)[C@@H](NC(=O)C(C(=O)[O-])c3ccc(O)cc3)C2SC1.[Na+].[Na+] (some centres undefined) | 1.5 | – | 0.0239 | 2.3 | 1669 | 1770 | – | – |
| Cn1nnnc1SCC1=C(C(=O)[O-])N2C(=O)[C@@H](NC(=O)Cc3ccc(O)cc3)C2OC1.[Na+] (some centres undefined) | 0.34 | – | 0.139 | 0.31 | 1674.5 | 1778.2 | – | – |
| Cn1nnnc1SCC1=C(C(=O)[O-])N2C(=O)[C@@H](NC(=O)C(C(=O)[O-])c3ccc(O)cc3)C2OC1.[Na+].[Na+] (some centres undefined) | 0.29 | – | 0.127 | 0.3 | 1665.4 | 1779.2 | – | – |
| Cn1nnnc1SCC1=C(C(=O)[O-])N2C(=O)[C@@](C)(NC(=O)C(C(=O)[O-])c3ccc(O)cc3)C2OC1.[Na+].[Na+] (some centres undefined) | – | – | 0.0148 | – | 1668.2 | 1774.5 | 12.5 | 12.5 |
| COC1(NC(=O)C(C(=O)[O-])c2ccc(O)cc2)C(=O)N2C(C(=O)[O-])=C(CSc3nnnn3C)CCC21.[Na+].[Na+] (centres undefined) | – | – | 0.0694 | – | 1684.5 | 1757 | 6.25 | 3.13 |
| Cn1nnnc1SCC1=C(C(=O)[O-])N2C(=O)[C@@H](NC(=O)Cc3ccc(O)cc3)C2SC1.[Na+] (some centres undefined) | 1.2 | – | 0.0227 | 1.4 | 1676.3 | 1773.1 | – | – |
